PfGluPho inh: PfG6PD (Plasmodium falciparum) enzyme inhibition. PfGluPho enzyme, NADPH resazurin-diaphorase fluorescence. inhibition, % at 20 µM. 350,000 tested, 0.78% active;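 active = inhibition reaching at least a set limit at 20 µM in the primary screen, cut at about 59% in these data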
Lmaj promast: Leishmania major promastigote growth inhibition | Leishmania major promastigotes, resazurin fluorescence viability | inhibition, % at 10 µM | 200,000 tested, 9% active | AID 1063;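 also: promastigotes grown with compound for 44 hours at 28 °C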
Diaphorase inh: counter-screen for diaphorase-based assays: diaphorase inhibitors and chemical oxidizers; diaphorase resazurin-to-resorufin fluorescence, NADH, 16 min; bacterial (C. kluyveri) enzyme, not human; inhibition, % at 20 µM; 190,000 tested, 0.69% active;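 active = primary screen inhibition at 20 µM above a set limit, cut at about 50% in these data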
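Test system: diaphorase enzyme from Clostridium kluyveri; amount: diaphorase at 0.14 U/mL in enzyme working solution; detection: fluorescence of resorufin formed from resazurin, Ex 544/Em 590 nm; times: reaction incubation of 16 min at room temperature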
DTT redox prof: compounds producing H2O2 with reducing agent – biochemical, NIH compound library profiling, artefact control for MLSCN library redox annotation, primary screen | DTT-dependent redox cycling H2O2, phenol red/HRP absorbance; 100% = 100 µM peroxide control, 0% = buffer | activation, % at 10 µM | 200,000 tested, 0.03% active | AID 878;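 active = activation of at least 50% relative to the plate's high and low controls in the primary single-dose screen; inactive = activation below 50%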;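 also: compound incubated with DTT at 0.8 mM final as the reducing agent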
G6PDH CS: counter-screen for G6PDH assay hits: L. mesenteroides G6PDH inhibition | AID 1020 | 200,000 tested, 0.12% active | inhibition, % at 5 µM | Purified L. mesenteroides G6PDH, diaphorase/resazurin coupled fluorescence, 45 min
Diaph act CS: diaphorase activation or chemical reduction counter-screen; 190,000 tested, 0.005% active; Diaphorase/resazurin coupled assay, resorufin fluorescence, 16 min; hits give high values; 1 = vehicle wells, 0 = NADH-free wells; activation factor at 20 µM;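 active = diaphorase activity raised at least twofold by the compound at 20 µM; inactive = activation factor below 2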
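Material: Purified diaphorase enzyme from Clostridium kluyveri | Buffer or medium: 50 mM HEPES pH 7.4 with 4.542 mM MgCl2, 0.005% Tween 20 | Times: 16 min enzyme reaction, ambient temperature | Signal: Red resorufin fluorescence at 544/590 nm excitation/emission | Measure: Increased resorufin signal from activators or reducing compounds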
Large screens that a line does not name were inactive. This is one part of a sample in which hits are shown more often than they occur. Rule as the data show it, unless noted: active = inhibition above about 50%; inactive = the rest.

CC(=O)c1cccc(NC(=O)C2CCN(C(=O)c3cccs3)CC2)c1	none (no result: Lmaj promast, Diaphorase inh, DTT redox prof, G6PDH CS, Diaph act CS)
COc1cccc(N2CCN(CC(=O)c3c[nH]c4ccc(OC)cc34)CC2C)c1 (stereo not drawn)	Lmaj promast 73
CC(C)C(NC(=O)CN1C(=O)c2ccccc2C1=O)c1ccccc1 (stereo not drawn)	none (no result: Lmaj promast, Diaphorase inh, DTT redox prof, G6PDH CS, Diaph act CS)
O=C(COC(=O)c1cc[n+]([O-])cc1)Nc1cccc(F)c1	none (no result: Lmaj promast, Diaphorase inh, DTT redox prof, G6PDH CS, Diaph act CS)
Nn1c(SCC(=O)Nc2ccccc2F)nnc1-c1cccs1	none (no result: Lmaj promast, Diaphorase inh, DTT redox prof, G6PDH CS, Diaph act CS)
CCOC(=O)Cn1nc(C)n(-c2ccc(C(C)C)cc2)c1=O	none
CCN(CC)S(=O)(=O)c1cccc(C(=O)Nc2cccc(C)c2)c1	Lmaj promast 62
O=S(=O)(c1ccccc1)c1cc(O)ccc1O	none
O=C(COC(=O)c1cc(-c2cccc3ccccc23)nc2ccccc12)NC1CCS(=O)(=O)C1 (stereo not drawn)	Lmaj promast 69.2
O=C1CN(C(=O)COC(=O)c2c(F)cccc2Cl)c2ccccc2N1	none (no result: Lmaj promast, Diaphorase inh, DTT redox prof, G6PDH CS, Diaph act CS)
CC(C)(C)c1[nH]nc2c1C(C1C=CCCC1)C(C#N)=C(N)O2 (stereo not drawn)	Lmaj promast 83
CCN1C(=O)C2(SC(NC(C)=O)=NN2C(C)=O)c2cc(C)cc(C)c21 (stereo not drawn)	Lmaj promast 71
COC(=O)c1c(NC(=O)CSc2nc3ccccc3c(=O)n2-c2ccccc2)sc(C)c1C	Lmaj promast 99.4
c1ccc(Cc2nnc(N3CCCCC3)c3ccccc23)cc1	none
COc1ccc(-n2nnc3c(SC(C(C)=O)C(=O)N(C)C)ncnc32)cc1 (stereo not drawn)	PfGluPho inh 64 (no result: Lmaj promast, Diaphorase inh, DTT redox prof, G6PDH CS, Diaph act CS)
COc1cnc(-c2ccccn2)nc1NC(C)C	Lmaj promast 100
COc1ccccc1N1CCN(C(c2cc3cc(C)ccc3[nH]c2=O)c2nnnn2C2CCCC2)CC1 (stereo not drawn)	Lmaj promast 54.5
C/C(=N\Nc1ncc(Cl)cc1Cl)c1ccccn1	Lmaj promast 100
Oc1c(CNc2ccccc2)cc(COCc2ccccc2)c2cccnc12	none (no result: Lmaj promast, Diaphorase inh, DTT redox prof, G6PDH CS, Diaph act CS)
CC(C(=O)N1CCCc2c1c(=O)oc1ccc(O)cc21)N1CCc2ccccc2C1 (stereo not drawn)	Lmaj promast 94.6
O=C(Nc1ccc([N+](=O)[O-])cc1)Nc1ccc(N2CCOCC2)c2nonc12	Lmaj promast 98
CCOC(=O)C1(Cc2ccc(OC)cc2)CCN(C(=O)c2cc(C)nn2C)CC1	none (no result: Lmaj promast, Diaphorase inh, DTT redox prof, G6PDH CS, Diaph act CS)
Cc1onc(-c2ccccc2)c1C(=O)NCc1ccccc1F	none (no result: Lmaj promast, Diaphorase inh, DTT redox prof, G6PDH CS, Diaph act CS)
CCc1cccc(OCCCCN(CC)CC)c1	Lmaj promast 98.4
CN(C(=O)c1ccccc1OCc1ccc(Cl)cc1)c1ccccc1	none (no result: Lmaj promast, Diaphorase inh, DTT redox prof, G6PDH CS, Diaph act CS)
CSc1ccc(/C=C(\C#N)C(=O)NC2CCCCC2C)cc1 (stereo not drawn)	Lmaj promast 55
Cc1ccc(Nc2ncccc2C(=O)NCc2cccs2)c(C)c1	Lmaj promast 95.7
COc1cc(OC)cc(-c2oc(=O)c3cc(OC)c(OC)cc3c2C(F)(F)F)c1	none (no result: Lmaj promast, Diaphorase inh, DTT redox prof, G6PDH CS, Diaph act CS)
O=C(Nc1cc(Cl)ccc1N1CCCC1)C1=NN(c2ccccc2)C(=O)CC1	none (no result: Lmaj promast, Diaphorase inh, DTT redox prof, G6PDH CS, Diaph act CS)
CCC(C)(C)NC(=O)CN(C(=O)c1snc(C(N)=O)c1N)c1ccc2c(c1)OCCO2	none
CC1CCCN(CCCNC(=O)c2cc3c(Cl)nc4ccccc4c3s2)C1 (stereo not drawn)	Lmaj promast 99.7
CCCc1[nH]nc2c1C(c1ccccc1OCC)C(C#N)=C(N)O2 (stereo not drawn)	Lmaj promast 54
CCOCCCNCc1cc(Cl)ccc1OCC	none
O=C(Nc1cc(Oc2ccc(Cl)cc2)cc([N+](=O)[O-])c1)c1ccco1	Lmaj promast 64
Cc1ccccc1C(=O)NCC(=O)OC(C)C(=O)Nc1cccc(S(=O)(=O)N2CCOCC2)c1 (stereo not drawn)	none (no result: Lmaj promast, Diaphorase inh, DTT redox prof, G6PDH CS, Diaph act CS)
CCOc1ccc(CCNc2ccc3nnc(-c4ccccc4)n3n2)cc1OCC	Lmaj promast 77
O=C(NC(Cc1ccc(F)cc1)C(=O)O)c1ccccc1 (stereo not drawn)	Lmaj promast 70
COc1cccc(C(=O)N2CCN(C3CCCCC3)CC2)c1	none (no result: Lmaj promast, Diaphorase inh, DTT redox prof, G6PDH CS, Diaph act CS)
COc1ccc(C(=O)N2CCC(N3CCN(c4ccccc4)CC3)CC2)cc1OC	none
OCCNCCCOc1cc(Cl)ccc1Cl	none
C/C(=N\NC(=O)c1ccc(F)cc1)c1ccccn1	none (no result: Lmaj promast, Diaphorase inh, DTT redox prof, G6PDH CS, Diaph act CS)
COc1ccc(C(NC(=O)C(C)C)c2c(O)ccc3ccccc23)cc1 (stereo not drawn)	Lmaj promast 96 (no result: Diaphorase inh, Diaph act CS)
C[C@@H]1CN([C@H](C)CO)C(=O)CCCn2nncc2CO[C@H]1CN(C)Cc1cccnc1	none (no result: Lmaj promast, Diaphorase inh, DTT redox prof, G6PDH CS, Diaph act CS)
COC1=CC(=O)C(O)=C(CCCCCCC/C=C/CCCCCCCC2=C(O)C(=O)C=C(OC)C2=O)C1=O	none (no result: Lmaj promast, Diaphorase inh, DTT redox prof, G6PDH CS, Diaph act CS)
Cc1ccc(Nc2c(-c3ccccn3)nc3cc(C)ccn23)cc1	Lmaj promast 101
O=C(N/N=C/c1ccccc1OC(=O)c1ccc2c(c1)OCO2)c1cccc(F)c1	none
COc1ccccc1NC(=O)COc1ccc(Br)cc1CNCCCN1CCOCC1	Lmaj promast 77
COc1cc(/C=C2\SC(=S)NC2=O)ccc1OS(=O)(=O)c1ccccc1	Lmaj promast 62.8 (no result: PfGluPho inh)
O=C(OCc1nc2ccc(Cl)cc2n1CCO)c1ccccc1	none
O=C(NC(=S)NC1C2CC3CC(C2)CC1C3)C12CC3CC(CC(C3)C1)C2 (stereo not drawn)	Lmaj promast 51.2
Cc1noc(C)c1C(=O)OCC(=O)NCc1ccc(Cl)cc1	none (no result: Lmaj promast, Diaphorase inh, DTT redox prof, G6PDH CS, Diaph act CS)
CC1CCc2sc(C(=O)NCCCn3ccnc3)cc2C1 (stereo not drawn)	none (no result: Lmaj promast, Diaphorase inh, DTT redox prof, G6PDH CS, Diaph act CS)
Fc1ccc(-n2c(Cc3ccccc3)nnc2SCc2nc(-c3cccs3)no2)cc1	Lmaj promast 99.0
CCOc1ccc2nc(NC(=O)c3ccc(OCC4CCCO4)cc3)sc2c1 (stereo not drawn)	Lmaj promast 85.7
COc1cccc(/C=C/C(=O)OCC(=O)NCc2ccco2)c1	none
COc1cccc(/C=N/NC(=O)c2c(C)nc3ccc(Br)cn23)c1O	Lmaj promast 99.6
CCN(CC)C(=O)Cn1cc(C(=O)C(=O)Nc2ccc3c(c2)OCO3)c2ccccc21	none (no result: Lmaj promast, Diaphorase inh, DTT redox prof, G6PDH CS, Diaph act CS)
COCc1[nH]nc2c1C(c1ccc(OC)c(OC)c1)C(C#N)=C(N)O2 (stereo not drawn)	none
COC(=O)c1ccccc1NC(=S)N(Cc1ccc2c(c1)OCO2)Cc1cc2cccc(C)c2[nH]c1=O	Lmaj promast 66.9
OCCN1CCN(CCCN2c3ccccc3Sc3ccc(C(F)(F)F)cc32)CC1	Lmaj promast 87
COc1ccc(N2CCN(C(=O)CSc3ncccc3-c3nc4ccccc4[nH]3)CC2)cc1	Lmaj promast 58
NC(=O)c1ccc[n+](CCC[n+]2cccc(C(N)=O)c2)c1	none
CCCC1(CCC)NC(=O)N(CC(=O)Nc2ccc(Cl)c(S(=O)(=O)N3CCOCC3)c2)C1=O	none (no result: Lmaj promast, Diaphorase inh, DTT redox prof, G6PDH CS, Diaph act CS)
CCn1c(COc2ccccc2)nnc1SCC(=O)c1cccc([N+](=O)[O-])c1	Lmaj promast 91
Fc1ccc(CSc2ccc3nnc(-c4cccnc4)n3n2)cc1	Lmaj promast 66
